Results of several laboratories.
Protocols differ between the studies behind these lines.
Target: Vascular endothelial growth factor receptor 2 (KDR, Homo sapiens, UniProt P35968)

| Structure (SMILES) | assay | setting | quantity | result |
| --- | --- | --- | --- | --- |
| CN(C)C1CCN(CC#Cc2nn(C3CCCC3)c3nc(NCc4ccccc4)ncc23)C1 (stereo not shown) | enzyme activity, inhibitor, FRET | 10 µM | inhibition | 56% |
| Cc1sc(C(=O)NC2COC2)cc1-n1cc(NC(=O)Nc2c(F)cccc2Cl)cn1 | enzyme activity, inhibitor | 10 µM | remaining activity | 88.2% |
| COc1ccc(NC(=O)c2c(Nc3ccccc3)sc(C(=O)NN=Cc3ccc(Cl)cc3)c2NC(C)=O)cc1 | enzyme activity, inhibitor | 10 nM | remaining activity | 96.1% |
| CCS(=O)(=O)c1cc2cc(C[C@@](O)(CC(C)(C)c3ccc(F)cc3C(N)=O)C(F)(F)F)[nH]c2cn1 | cell-free assay, competition with immobilised ligand | 1 µM | remaining binding | 92% |
| Oc1cccc(-c2nc(N3CCOCC3)c3oc4ncccc4c3n2)c1 | cell-free assay | 0.5 µM | remaining signal | 85.9% |
| COc1ccc2cc(OCC3(C(=O)O)CN(C(=O)c4ccc(F)cc4)C3)ccc2c1 | cell-free assay, competition with immobilised ligand | 1 µM | remaining binding | 100% |
| COc1cc2ncnc(Nc3ccc(Oc4ccccc4)cc3C)c2cc1OC | enzyme activity, inhibitor | 1 µM | inhibition | 14% |
| COc1ccc(C=NNC(=O)c2sc(Nc3ccccc3)c(C(=O)Nc3ccc(OC)cc3)c2NC(C)=O)cc1 | enzyme activity, inhibitor | 10 µM | remaining activity | 48.6% |
| CCOc1cc(-c2nncn2C)ccc1Nc1ncc2cc(C)nc(NCC(C)(C)C)c2n1 | enzyme activity, inhibitor, FRET | 1 µM | inhibition | < 15% |
| CNc1cccc2cc(C(=O)Nc3ccc(C(=O)O)cc3)c(=O)[nH]c12 | enzyme activity, inhibitor | 10 µM | inhibition | 4.8% |
| c1nc2c(Nc3ccc4c(c3)OCCO4)nc(Nc3ccc4c(c3)OCCO4)nc2[nH]1 | enzyme activity, inhibitor | 10 µM | activity vs control | 11% |
| COc1ccc(NC(=O)c2c(Nc3ccccc3)sc(C#N)c2NC(=O)CNc2ccc(Br)cc2)cc1 | enzyme activity, inhibitor | 10 µM | remaining activity | 35.4% |
| Cc1c[nH]c2nccc(Oc3c(F)cc(Nc4cc(Cl)nc(N)n4)cc3F)c12 | cell-free assay, competition with immobilised ligand | 0.1 µM | remaining binding | 81% |
| COc1ccc(NC(=O)c2c(Nc3ccccc3)sc(C(=O)NN=Cc3cc(OC)c(OC)c(OC)c3)c2NC(C)=O)cc1 | enzyme activity, inhibitor | 10 nM | remaining activity | 100% |
| CCC(=N\O)/C(C)=C/c1ccc(F)cc1 | cell-free assay, competition with immobilised ligand | 1 µM | remaining binding | 81% |
| O=C1Cc2c([nH]c3ccc(Br)cc23)-c2ccccc2N1 | cell-free assay | 0.5 µM | remaining signal | 98.1% |
